Tests used:
Mus musculus [1] = species on record: Mus musculus; test: Inhibition of electrically-evoked contractions of mouse vas deferens; format: functional
Method in brief: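 Mouse isolated vas deferens; response is drug-induced inhibition of electrically evoked contractions. Drugs mixed with 2 parts Tween 80 by weight and dispersed in 0.9% saline. EC50 with 95% confidence limits from nonlinear regression of log concentration–response curves.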

Mus musculus [2] = test: Rectal temperature in the mouse model, following intravenous administration (30 mg/kg), in the tail vein.; format: functional
Method in brief: (§1)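 Mice dosed by tail-vein iv injection in 1:1:18 emulphor:ethanol:saline, 0.1 mL/10 g body weight. Tetrad scored for spontaneous activity, tail-flick antinociception, rectal temperature and ring immobility. Values reported as ED50 ± SE from ALLFIT analysis, or as percent effect (temperature change for RT) at the stated dose (mg/kg).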

Mus musculus [3] = species on record: Mus musculus; test: Dissociation constant of SR-141716A determined in the presence using mouse vas deferens.; format: functional
Method in brief: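 Mouse isolated vas deferens, electrically evoked contractions; agonist concentration–response curves run with SR-141716A at 31.62 nM or with Tween 80 vehicle. Kd from (x−1)=B/Kd, where x is the dose ratio. Dose ratios and 95% confidence limits by symmetrical (2+2) dose parallel line assay, using agonist concentration pairs on the steepest part of each curve.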

[4] = biological target: Cannabinoid receptor (Homo sapiens) (UniProt P34972+P21554); test: Ratio of binding affinities in cannabinoid CB1 receptor against cannabinoid CB2 receptor; format: protein assay
Method in brief: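 Ratio of Ki values. CB1 Ki from displacement of 1 nM [3H]CP-55,940 in whole-brain P2 membranes. CB2 Ki from the same radioligand on CHO cells expressing cloned human CB2. Both Ki values from […].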

Mus musculus [5] = test: Rectal temperature in the mouse model, following intravenous administration of the compound(60 mg/kg), in the tail vein.; format: functional; method in brief: as §1
Cannabinoid receptor 1 = Cannabinoid receptor 1 (Rattus norvegicus, UniProt P20272); test: Binding affinity for cannabinoid receptor 1.
Mus musculus [6] = test: Rectal temperature in the mouse model, following intravenous administration of the compound, in the tail vein.at the dose (100 mg/kg); format: functional; method in brief: as §1

Chain of Cannabinoid receptor (Homo sapiens) (P21554 whole entry, looked up): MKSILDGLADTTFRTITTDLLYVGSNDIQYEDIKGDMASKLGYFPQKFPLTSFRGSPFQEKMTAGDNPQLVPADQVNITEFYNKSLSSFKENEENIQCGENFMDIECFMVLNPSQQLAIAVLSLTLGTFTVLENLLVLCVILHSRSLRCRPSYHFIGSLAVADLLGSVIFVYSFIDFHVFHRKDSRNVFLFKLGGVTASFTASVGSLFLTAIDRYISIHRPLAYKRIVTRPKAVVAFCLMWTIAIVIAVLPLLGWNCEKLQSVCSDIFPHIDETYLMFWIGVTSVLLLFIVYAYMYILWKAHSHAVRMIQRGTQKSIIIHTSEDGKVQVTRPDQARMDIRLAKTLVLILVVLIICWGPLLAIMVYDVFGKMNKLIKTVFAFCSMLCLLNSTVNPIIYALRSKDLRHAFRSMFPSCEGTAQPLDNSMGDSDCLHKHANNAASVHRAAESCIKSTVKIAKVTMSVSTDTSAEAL
Chain of Cannabinoid receptor (Homo sapiens) (P34972 whole entry, looked up): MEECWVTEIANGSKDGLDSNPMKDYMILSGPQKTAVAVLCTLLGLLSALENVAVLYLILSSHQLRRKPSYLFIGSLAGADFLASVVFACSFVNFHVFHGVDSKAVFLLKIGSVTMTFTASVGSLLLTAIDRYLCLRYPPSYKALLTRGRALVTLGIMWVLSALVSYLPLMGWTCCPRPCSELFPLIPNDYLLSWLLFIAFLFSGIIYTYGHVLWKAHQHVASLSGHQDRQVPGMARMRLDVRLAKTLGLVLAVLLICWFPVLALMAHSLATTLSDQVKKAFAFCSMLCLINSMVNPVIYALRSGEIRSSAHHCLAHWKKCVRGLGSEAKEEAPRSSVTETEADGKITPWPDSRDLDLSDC
Chain of Cannabinoid receptor 1 (P20272 whole entry): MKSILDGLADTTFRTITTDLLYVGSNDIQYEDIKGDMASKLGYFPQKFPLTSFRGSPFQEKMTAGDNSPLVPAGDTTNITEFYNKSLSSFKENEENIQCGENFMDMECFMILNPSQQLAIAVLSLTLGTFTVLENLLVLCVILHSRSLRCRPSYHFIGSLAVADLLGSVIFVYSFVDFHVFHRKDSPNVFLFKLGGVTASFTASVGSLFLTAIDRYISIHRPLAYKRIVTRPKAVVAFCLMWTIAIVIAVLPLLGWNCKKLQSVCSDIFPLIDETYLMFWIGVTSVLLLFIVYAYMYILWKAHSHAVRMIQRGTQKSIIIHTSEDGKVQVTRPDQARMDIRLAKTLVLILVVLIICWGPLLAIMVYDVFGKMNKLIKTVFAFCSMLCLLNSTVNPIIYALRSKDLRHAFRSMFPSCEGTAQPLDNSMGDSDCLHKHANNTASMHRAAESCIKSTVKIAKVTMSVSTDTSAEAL

| SMILES | EC50 (Mus musculus [1]) | Temperature (Mus musculus [2]) | Kd (Mus musculus [3]) | Ratio [4] | Temperature (Mus musculus [5]) | Ki (Cannabinoid receptor 1) | Temperature (Mus musculus [6]) |
| --- | --- | --- | --- | --- | --- | --- | --- |
| C=C1CC[C@@H]2C(C1)c1c(cc(CCCCC)c3c1OCCC3)OC2(C)C (stereo partly drawn) | 28.6 nM | -3.6 °C | 2.49 nM | 4.4 |  |  |  |
| CCCCCc1cc2c(c3c1CCCO3)C1C[C@@H](O)CC[C@H]1C(C)(C)O2 (stereo partly drawn) | 83.5 nM |  | 1.67 nM |  |  |  |  |
| CCCCCc1cc2c(c3c1CCCO3)C1CC(=O)CC[C@H]1C(C)(C)O2 (stereo partly drawn) | 7.23 nM |  | 1.72 nM | 3.9 | -2.9 °C | 90 nM |  |
| CCCCCc1cc2c(c3c1CCCO3)C1CC=CC[C@H]1C(C)(C)O2 (stereo partly drawn) | 16.5 nM |  | 2.97 nM | 2.8 |  | 364 nM | -1.2 °C |
| CCCCCc1cc2c(c3c1CCCO3)C1C[C@H](O)CC[C@H]1C(C)(C)O2 (stereo partly drawn) | 8.35 nM |  | 1.67 nM |  |  |  |  |

— ChEMBL document CHEMBL1130181, “Importance of the C-1 substituent in classical cannabinoids to CB2 receptor selectivity: synthesis and characterization of a series of O,2-propano-delta 8-tetrahydrocannabinol analogs” (J Med Chem, 1997)
